Measurements from different studies.
Lines come from different studies, so protocols differ. pIC50: −log10 of the molar value.
Cell line: BT-549
Observed: cell growth or viability

COc1ccc(C(=O)/C=C/c2cccc3ccccc23)cc1S(N)(=O)=O
GI50 (SRB; 48 h): 1.8 µM

C#C[C@@]1(O)[C@@H](CO)O[C@@H](n2cc(Br)c3c(N)ncnc32)[C@@H]1O
GI50 (SRB): 0.147 µM

COc1cccc(Oc2ccccc2NC(=O)CNC(=O)c2cccc3ccccc23)c1
GI50 (SRB; 48 h): 0.295 µM

COc1ccc(C(=O)/C=C/c2cccc(Cl)c2Cl)cc1S(N)(=O)=O
GI50 (SRB; 48 h): 4.7 µM

CC(=O)O[C@H]1C(=O)[C@@]2(C)[C@H]([C@H](OC(=O)c3ccccc3)[C@]3(O)C[C@H](OC(=O)[C@H](O)[C@@H](NC(=O)c4ccccc4)c4ccccc4)C(C)=C1C3(C)C)[C@]1(OC(C)=O)CO[C@@H]1C[C@@H]2O
pIC50 (ATP luminescence; 72 h): 8.51

O=C1Nc2ccccc2C1=NNc1nnc2n1N=C(c1ccccc1)CS2
inhibition (SRB; 10 µM): 28%

COc1ccc(-c2ccc(-c3ccc(C(=N)N)nc3)s2)cc1
GI50 (SRB): 1.7 µM

COc1cccc2c1C(=O)c1c(O)c3c(c(O)c1C2=O)C[C@@](O)(C(=O)CO)C[C@@H]3O[C@H]1C[C@H](N)[C@H](O)[C@H](C)O1
IC50 (neutral red; 48 h): 1.05 mg/L

COc1cc(-c2ccc(-c3ccc(C(=N)N)nc3)s2)cc(OC)c1OC
GI50 (SRB): 1.67 µM

Cl.Oc1cccc2c1[nH]c1c(C3=CC4(O)CC/C=C\CCCCN5CCC3C3(CC6/C=C\CCCCN6C43)C5)nccc12 (single isomer, unassigned; (+))
IC50 (neutral red; 48 h): 1.05 mg/L

CC(=O)O[C@@]12CO[C@@H]1C[C@H](O)[C@@]1(C)C(=O)[C@H](O)C3=C(C)[C@@H](OC(=O)[C@H](O)[C@@H](NC(=O)OC(C)(C)C)c4ccccc4)C[C@@](O)([C@@H](OC(=O)c4ccccc4)[C@H]21)C3(C)C
pIC50 (ATP luminescence; 72 h): 9.00
